Experimental data as given in ChEMBL document CHEMBL1146216, “Synthesis and biological activity of a gemcitabine phosphoramidate prodrug” (J Med Chem, 2007).

Columns and labels:
[1] = test system: BT-549; experiment: Growth inhibition in BT549 cells; format: functional; details: Homo sapiens
[2] = test system: OVCAR-3; experiment: Growth inhibition of OVCAR-3 cells; format: functional; details: Homo sapiens
[3] = test system: CCRF-CEM; experiment: Ratio of growth inhibition of dCK deficient CEM cells by drug to 2'-2'-difluorodeoxycytidine; format: functional, Homo sapiens
[4] = test system: HCT-15; experiment: Growth inhibition in HCT15 cells; format: functional; details: Homo sapiens
[5] = Growth inhibition of H292 cells by SRB assay in presence of dipyridamole; format: functional, cell-based; details: Homo sapiens, NCI-H292
In short: (§1)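 SRB growth assay run with the nucleoside transport inhibitor dipyridamole at 1 µM final. Cells were seeded at 5000/well and exposed to a range of drug concentrations for 72 h at 37 °C, 5% CO2. Media: DMEM for A2780 and the dCK-deficient AG6000; RPMI for A549, H292 and H460; each with 10% FCS and 20 mM HEPES. Relative growth was calculated against ODzero and untreated controls.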

[6] = Ratio of growth inhibition of H292 cells by drug to 2'-2'-difluorodeoxycytidine; format: functional, Homo sapiens
[7] = test system: NCI-H460; experiment: Growth inhibition of H460 cells by SRB assay; format: functional, cell-based; details: Homo sapiens
In short: (§2)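 Cells seeded at 5000/well and exposed to a range of drug concentrations for 72 h at 37 °C, 5% CO2, then read by SRB. A2780 and its dCK-deficient variant AG6000 were grown in DMEM; A549, H292 and H460 in RPMI; both media had 10% FCS and 20 mM HEPES. OD was read at 540 or 492 nm. Relative growth = (ODtreated − ODzero)/(ODcontrol − ODzero) × 100%, with ODzero taken at drug addition.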

[8] = test system: K562; experiment: Growth inhibition of K562 cells; format: functional; details: Homo sapiens
[9] = test system: A549; experiment: Growth inhibition of A549 cells by SRB assay; format: functional, cell-based; details: Homo sapiens; in short: as §2
[10] = test system: SN12C; experiment: Growth inhibition of SN12C cells; format: functional; details: Homo sapiens
[11] = test system: SW1573; experiment: Growth inhibition of SW1573 cells by SRB assay in presence of dipyridamole; format: functional, cell-based; details: Homo sapiens
In short: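 SW1573 cells cultured in DMEM, 10% FCS, 20 mM HEPES, 37 °C, 5% CO2. Plated at 5000 cells/well and given graded drug concentrations with the nucleoside transport inhibitor dipyridamole at 1 µM final, for 72 h. SRB read-out at OD 540 or 492 nm. Growth is expressed relative to time-zero and untreated wells.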

[12] = test system: EKVX; experiment: Growth inhibition in EKVX cells; format: functional; details: Homo sapiens
[13] = test system: MDA-MB-435; experiment: Growth inhibition of MDA-MB-435 cells; format: functional; details: Homo sapiens
[14] = test system: MOLT-4; experiment: Growth inhibition of MOLT4 cells; format: functional; details: Homo sapiens
[15] = test system: A498; experiment: Growth inhibition in A498 cells; format: functional; details: Homo sapiens
[16] = test system: CAKI-1; experiment: Growth inhibition in CAKI1 cells; format: functional; details: Homo sapiens
[17] = test system: SK-MEL-5; experiment: Growth inhibition of SK-MEL-5 cells; format: functional; details: Homo sapiens
[18] = test system: CCRF-CEM; experiment: Ratio of growth inhibition of CEM cells by drug to 2'-2'-difluorodeoxycytidine; format: functional, Homo sapiens
[19] = test system: PC-3; experiment: Growth inhibition of PC3 cells; format: functional; details: Homo sapiens
[20] = test system: IGROV-1; experiment: Growth inhibition in IGROV1 cells; format: functional; details: Homo sapiens
[21] = test system: SW-620; experiment: Growth inhibition of SW620 cells; format: functional; details: Homo sapiens
[22] = test system: ACHN; experiment: Growth inhibition in ACHN cells; format: functional; details: Homo sapiens
[23] = test system: CCRF-CEM; experiment: Growth inhibition of dCK deficient CEM cells by MTT assay; details: Homo sapiens
[24] = test system: SK-MEL-28; experiment: Growth inhibition of SK-MEL-28 cells; format: functional; details: Homo sapiens
[25] = test system: NCI-H522; experiment: Growth inhibition of NCI-H522 cells; format: functional; details: Homo sapiens
[26] = test system: A2780; experiment: Growth inhibition of A2780 cells by SRB assay in presence of dipyridamole; format: functional, cell-based; details: Homo sapiens; in short: as §1
[27] = test system: SK-OV-3; experiment: Growth inhibition of SKOV3 cells; format: functional; details: Homo sapiens
[28] = test system: NCI-H460; experiment: Growth inhibition of NCI-H460 cells; format: functional; details: Homo sapiens
[29] = test system: NCI/ADR-RES; experiment: Growth inhibition of NCI/ADR-RES cells; format: functional; details: Homo sapiens
[30] = test system: UO-31; experiment: Growth inhibition of UO31 cells; format: functional; details: Homo sapiens
[31] = Growth inhibition of AG6000 cells by SRB assay; format: functional, cell-based; details: Homo sapiens; in short: as §2
[32] = test system: CCRF-CEM; experiment: Growth inhibition of CEM cells by MTT assay in presence of dipyridamole; details: Homo sapiens
[33] = Growth inhibition in HS 578T cells; format: functional; details: Homo sapiens
[34] = test system: HT-29; experiment: Growth inhibition in HT29 cells; format: functional; details: Homo sapiens
[35] = Ratio of growth inhibition of AG6000 cells by drug to 2'-2'-difluorodeoxycytidine; format: functional, Homo sapiens
[36] = test system: SW1573; experiment: Ratio of growth inhibition of SW1573 cells by drug to 2'-2'-difluorodeoxycytidine; format: functional, Homo sapiens
[37] = test system: NCI-H460; experiment: Ratio of growth inhibition of H460 cells by drug to 2'-2'-difluorodeoxycytidine; format: functional, Homo sapiens
[38] = test system: NCI-H460; experiment: Growth inhibition of H460 cells by SRB assay in presence of dipyridamole; format: functional, cell-based; details: Homo sapiens; in short: as §1
[39] = test system: HOP-62; experiment: Growth inhibition in HOP62 cells; format: functional; details: Homo sapiens
[40] = test system: COLO 205; experiment: Growth inhibition in COLO 205 cells; format: functional; details: Homo sapiens
[41] = test system: SF-539; experiment: Growth inhibition of SF539 cells; format: functional; details: Homo sapiens
[42] = test system: TK-10; experiment: Growth inhibition of TK10 cells; format: functional; details: Homo sapiens
[43] = test system: A549; experiment: Growth inhibition in A549 cells; format: functional; details: Homo sapiens
[44] = test system: A2780; experiment: Ratio of growth inhibition of A2780 cells by drug to 2'-2'-difluorodeoxycytidine; format: functional, Homo sapiens
[45] = test system: HOP-92; experiment: Growth inhibition in HOP92 cells; format: functional; details: Homo sapiens
[46] = test system: SF-268; experiment: Growth inhibition of SF268 cells; format: functional; details: Homo sapiens
[47] = test system: NCI-H226; experiment: Growth inhibition of NCI-H226 cells; format: functional; details: Homo sapiens
[48] = test system: 786-0; experiment: Growth inhibition in 786-0 cells; format: functional; details: Homo sapiens
[49] = test system: UACC-62; experiment: Growth inhibition of UACC62 cells; format: functional; details: Homo sapiens
[50] = test system: SF-295; experiment: Growth inhibition of SF295 cells; format: functional; details: Homo sapiens
[51] = test system: CCRF-CEM; experiment: Growth inhibition of CEM cells by MTT assay; details: Homo sapiens
[52] = test system: M14; experiment: Growth inhibition of M14 cells; format: functional; details: Homo sapiens
[53] = test system: NCI-H23; experiment: Growth inhibition of NCI-H23 cells; format: functional; details: Homo sapiens
[54] = test system: OVCAR-8; experiment: Growth inhibition of OVCAR8 cells; format: functional; details: Homo sapiens
[55] = Growth inhibition of AG6000 cells by SRB assay in presence of dipyridamole; format: functional, cell-based; details: Homo sapiens; in short: as §1
[56] = test system: KM12; experiment: Growth inhibition of KM12 cells; format: functional; details: Homo sapiens
[57] = test system: SW1573; experiment: Growth inhibition of SW1573 cells by SRB assay; format: functional, cell-based; details: Homo sapiens
In short: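 SW1573 NSCLC cells grown in DMEM with 10% FCS and 20 mM HEPES at 37 °C, 5% CO2. Seeded at 5000 cells/well and exposed to a range of drug concentrations for 72 h, then SRB assay. OD read at 540 or 492 nm. Relative growth = (ODtreated − ODzero)/(ODcontrol − ODzero) × 100%, with ODzero taken at drug addition.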

[58] = test system: LOX IMVI; experiment: Growth inhibition of LOX IMVI cells; format: functional; details: Homo sapiens
[59] = test system: HCT-116; experiment: Growth inhibition in HCT116 cells; format: functional; details: Homo sapiens
[60] = test system: MCF7; experiment: Growth inhibition of MCF7 cells; format: functional; details: Homo sapiens
[61] = test system: A549; experiment: Growth inhibition of A549 cells by SRB assay in presence of dipyridamole; format: functional, cell-based; details: Homo sapiens; in short: as §1
[62] = test system: OVCAR-5; experiment: Growth inhibition of OVCAR5 cells; format: functional; details: Homo sapiens
[63] = test system: CCRF-CEM; experiment: Growth inhibition of dCK deficient CEM cells by MTT assay in presence of dipyridamole; details: Homo sapiens
[64] = test system: NCI-H322M; experiment: Growth inhibition of NCI-H322M cells; format: functional; details: Homo sapiens
[65] = Growth inhibition of H292 cells by SRB assay; format: functional, cell-based; details: Homo sapiens, NCI-H292; in short: as §2
[66] = test system: SK-MEL-2; experiment: Growth inhibition of SK-MEL-2 cells; format: functional; details: Homo sapiens
[67] = test system: UACC-257; experiment: Growth inhibition of UACC257 cells; format: functional; details: Homo sapiens
[68] = test system: DU-145; experiment: Growth inhibition in DU145 cells; format: functional; details: Homo sapiens
[69] = test system: MDA-MB-231; experiment: Growth inhibition of MDA-MB-231 cells; format: functional; details: Homo sapiens
[70] = test system: A2780; experiment: Growth inhibition of A2780 cells by SRB assay; format: functional, cell-based; details: Homo sapiens; in short: as §2
[71] = test system: SNB-75; experiment: Growth inhibition of SNB75 cells; format: functional; details: Homo sapiens
[72] = test system: SNB-19; experiment: Growth inhibition of SNB19 cells; format: functional; details: Homo sapiens
[73] = test system: U-251; experiment: Growth inhibition of U251 cells; format: functional; details: Homo sapiens
[74] = test system: A549; experiment: Ratio of growth inhibition of A549 cells by drug to 2'-2'-difluorodeoxycytidine; format: functional, Homo sapiens

CN(CCCCCl)P(=O)(OCc1ccc([N+](=O)[O-])o1)OC[C@H]1O[C@@H](n2ccc(N)nc2=O)C(F)(F)[C@@H]1O (some centres undefined)
GI50 [1]: 1.6 µM
GI50 [2]: 3.2 µM
Ratio IC50 [3]: 0.26
GI50 [4]: 54 µM
IC50 [5]: 0.33 µM
Ratio IC50 [6]: 2.8
IC50 [7]: 0.077 µM
GI50 [8]: 13 µM
IC50 [9]: 0.079 µM
GI50 [10]: 0.49 µM
IC50 [11]: > 0.5 µM
GI50 [12]: 2.5 µM
GI50 [13]: 0.47 µM
GI50 [14]: 0.77 µM
GI50 [15]: 5.8 µM
GI50 [16]: 0.22 µM
GI50 [17]: 3.2 µM
Ratio IC50 [18]: 15
GI50 [19]: 1.8 µM
GI50 [20]: 14 µM
GI50 [21]: 38 µM
GI50 [22]: 0.038 µM
IC50 [23]: 13 µM
GI50 [24]: 20 µM
GI50 [25]: 15 µM
IC50 [26]: 0.4 µM
GI50 [27]: 2.2 µM
GI50 [28]: 0.3 µM
GI50 [29]: 0.23 µM
GI50 [30]: 0.4 µM
IC50 [31]: 5 µM
IC50 [32]: 4 µM
GI50 [33]: 46 µM
GI50 [34]: 30 µM
Ratio IC50 [35]: 0.25
Ratio IC50 [36]: 5.8
Ratio IC50 [37]: 7.7
IC50 [38]: > 0.5 µM
GI50 [39]: 0.5 µM
GI50 [40]: 7.5 µM
GI50 [41]: 0.042 µM
GI50 [42]: 1.5 µM
GI50 [43]: 0.73 µM
Ratio IC50 [44]: 5.3
GI50 [45]: 0.15 µM
GI50 [46]: 0.26 µM
GI50 [47]: 16 µM
GI50 [48]: 0.062 µM
GI50 [49]: 1.1 µM
GI50 [50]: 0.88 µM
IC50 [51]: 2 µM
GI50 [52]: 0.054 µM
GI50 [53]: 0.074 µM
GI50 [54]: 0.11 µM
IC50 [55]: 6 µM
GI50 [56]: 15 µM
IC50 [57]: 0.092 µM
GI50 [58]: 0.76 µM
GI50 [59]: 1.1 µM
GI50 [60]: 0.45 µM
IC50 [61]: > 0.5 µM
GI50 [62]: 1.9 µM
IC50 [63]: 17 µM
GI50 [64]: 3.5 µM
IC50 [65]: 0.037 µM
GI50 [66]: 80 µM
GI50 [67]: 17 µM
GI50 [68]: 0.19 µM
GI50 [69]: 25 µM
IC50 [70]: 0.008 µM
GI50 [71]: 13 µM
GI50 [72]: 0.26 µM
GI50 [73]: 0.78 µM
Ratio IC50 [74]: 5.6
